The test system of this assay is BlAga3. The assay can be described thus: HPAEC-PAD of released products. The format is biochemical, Bifidobacterium longum subsp. longum. The conditions noted are these: 50 mM sodium acetate pH 6.0, 45 °C, 20 min. In short, it runs like this: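 His-tagged recombinant BlAga3, TALON-purified (50 mM imidazole fraction, desalted). Enzyme in 50 mM sodium acetate pH 6.0 at 45 °C for 20 min: 0.20 μg/mL with 0.1–10 mM α-D-Gal-(1→3)-L-Ara, or 0.79 μg/mL with 1.0–50 mM raffinose. Stopped with 5 % TCA; released sugars quantified by HPAEC-PAD (NaOH/sodium acetate gradient).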

Molecules are shown by their SMILES.

Regarding `OC[C@H]1O[C@H](OC[C@H]2O[C@H](O[C@]3(CO)O[C@H](CO)[C@@H](O)[C@@H]3O)[C@H](O)[C@@H](O)[C@@H]2O)[C@H](O)[C@@H](O)[C@H]1O` [Raffinose], the Km (1.0-50 mM substrate) stood at 29.5 ± 1 mM. On to `OC[C@H]1O[C@H](O[C@H]2[C@@H](O)COC(O)[C@@H]2O)[C@H](O)[C@@H](O)[C@H]1O` (stereo partly drawn) [GA, α-D-Gal-(1→3)-L-Ara], for which the Km (0.1–10 mM substrate) came to 0.774 ± 0.014 mM.
